Results: ChEMBL document CHEMBL3243985, “Synthesis of two metabolites of (+)-propoxyphene” (J Med Chem, 1977)
The source made the active and inactive calls. The rule behind the calls is not given here.

What was measured:
[1] = tested on: Mus musculus; test: Analgesic activity in sc dosed mouse assessed as peak inhibition of acetic acid-induced writhing measured at 5 to 15 mins; type: functional, organism-based
[2] = tested on: Mus musculus; test: Analgesic activity in sc dosed mouse assessed as inhibition of acetic acid-induced writhing measured at 30 to 60 mins; type: functional, organism-based
[3] = tested on: Mus musculus; test: Analgesic activity in sc dosed mouse assessed as inhibition of acetic acid-induced writhing; type: functional
Summary of the method: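 Test agents were given to mice by subcutaneous injection, and doses were expressed in mg/kg. The ED50 was derived from the dose-response data and reported with 95% confidence limits.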

[4] = tested on: Mus musculus; test: Analgesic activity in sc dosed mouse assessed as inhibition of acetic acid-induced writhing in presence of 10 mg/kg naloxone; type: functional, organism-based; design: dose 10 mg/kg; details: at 10 mg/kg
[5] = species on record: Mus musculus; test: Toxicity in mouse assessed as scratching at injection site at 1 mg/ml; type: organism-based; details: in vivo
[6] = tested on: Mus musculus; test: Analgesic activity in mouse assessed as inhibition of acetic acid-induced writhing at 100 mg/kg, sc; type: functional, organism-based; design: dose 100 mg/kg

| SMILES | inhibition [1] | inhibition [2] | ED50 [3] [mg/kg] | inhibition [4] | Activity [5] | inhibition [6] |
| --- | --- | --- | --- | --- | --- | --- |
| CCC(=O)O[C@](Cc1ccccc1)(c1ccccc1)[C@H](C)CN | Active | Active | 25 | inactive | Toxic |  |
| CCC(=O)OC(Cc1ccccc1)(c1ccccc1)C(C)CN.Cl (racemic) | Active | Active | 51 | inactive | Toxic |  |
| CCC(=O)O[C@](Cc1ccccc1)(c1ccccc1)[C@H](C)CN(C)C [PROPOXYPHENE] |  |  | 6.9 |  |  |  |
| CCC1=NCC(C)C(Cc2ccccc2)(c2ccccc2)O1 (racemic) |  |  |  |  |  | inactive |
